Measured values published in ChEMBL document CHEMBL1143677, “Discovery of 4-aryl-4H-chromenes as a new series of apoptosis inducers using a cell- and caspase-based high-throughput screening assay. 3. Structure-activity relationships of fused rings at the 7,8-positions” (J Med Chem, 2007).

Legend:
[1] = tested on: T47D; experiment: Apoptosis inducing activity in human T47D cells by caspase activation assay; type: functional, cell-based
In short: (§1)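 Cell-based caspase activation (apoptosis induction) HTS assay run in T47D breast and H1299 non-small-cell lung cancer cells; EC50 reported as mean ± SEM of three or more experiments.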

[2] = tested on: NCI-H1299; experiment: Apoptosis inducing activity in human H1299 cells by caspase activation assay; type: functional, cell-based; in short: as §1
[3] = molecular target: Tubulin; experiment: Inhibition of tubulin polymerization; type: protein-complex assay, Homo sapiens
[4] = tested on: T47D; experiment: Growth inhibition of human T47D cells after 48 hrs; type: functional
In short: (§2)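 Cells were exposed continuously to compound for 48 h at 37 °C in 96-well format. CellTiter-Glo reagent was added with agitation, then 10-15 min at room temperature before luminescence read-out.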

[5] = Growth inhibition of human H1299 cells after 48 hrs; type: functional; settings: NCI-H1299, 48 h; in short: as §2

SMILES	EC50 [1]	EC50 [2]	GI50 [4]	IC50 [3]	GI50 [5]
COc1cc(C2C(C#N)=C(N)Oc3c2ccc2ccccc32)cc(OC)c1OC (stereo not given)	27 nM	67 nM			
N#CC1=C(N)Oc2c(ccc3[nH]ccc23)C1c1ccccc1 (stereo not given)		430 nM			
N#CC1=C(N)Oc2c(ccc3[nH]ccc23)C1c1cccnc1 (stereo not given)	110 nM	190 nM			
COc1cncc(C2C(C#N)=C(N)Oc3c2ccc2[nH]ccc32)c1 (stereo not given)	16 nM	30 nM			
COc1cc(C2C(C#N)=C(N)Oc3c2ccc2[nH]ccc32)cc(Br)c1OC (stereo not given)		13 nM	8 nM	400 nM	19 nM
Cc1cncc(C2C(C#N)=C(N)Oc3c2ccc2cnccc32)c1 (stereo not given)	230 nM	290 nM			
Cc1cncc(C2C(C#N)=C(N)Oc3c2ccc2[nH]ccc32)c1 (stereo not given)	13 nM	65 nM	73 nM		100 nM
COc1cc(C2C(C#N)=C(N)Oc3c2ccc2ncccc32)cc(Br)c1OC (stereo not given)	65 nM	140 nM			
N#CC1=C(N)Oc2c(ccc3[nH]ccc23)C1c1cccc(C#N)c1 (stereo not given)	43 nM	43 nM			
N#CC1=C(N)Oc2c(ccc3cc[nH]c23)C1c1cccc(C#N)c1 (stereo not given)	120 nM	130 nM			
COc1cccc(C2C(C#N)=C(N)Oc3c2ccc2[nH]ccc32)c1 (stereo not given)	52 nM	66 nM			
N#CC1=C(N)Oc2c(ccc3[nH]ccc23)C1c1cccc([N+](=O)[O-])c1 (stereo not given)	68 nM	96 nM			
N#CC1=C(N)Oc2c(ccc3cnccc23)C1c1cncc(Br)c1 (stereo not given)	120 nM	150 nM			

Continued, in another order:

EC50 [1]	EC50 [2]	GI50 [4]	SMILES	IC50 [3]	GI50 [5]
31 nM	59 nM		COc1cc(OC)cc(C2C(C#N)=C(N)Oc3c2ccc2cc[nH]c32)c1 (stereo not given)		
88 nM	140 nM		COc1cccc(C2C(C#N)=C(N)Oc3c2ccc2cc[nH]c32)c1 (stereo not given)		
160 nM	22 nM		COc1cc(C2C(C#N)=C(N)Oc3c2ccc2ncccc32)cc(OC)c1OC (stereo not given)		
	53 nM	9 nM	COc1cc(C2C(C#N)=C(N)Oc3c2ccc2cc[nH]c32)cc(Br)c1OC (stereo not given)	900 nM	6 nM
30 nM	120 nM		COc1cc(OC)cc(C2C(C#N)=C(N)Oc3c2ccc2[nH]ccc32)c1 (stereo not given)		
73 nM	93 nM		COc1cc(C2C(C#N)=C(N)Oc3c2ccc2ccccc32)cc(Br)c1OC (stereo not given)		
61 nM	150 nM	57 nM	COc1cc(C2C(C#N)=C(N)Oc3c2ccc2cnccc32)cc(Br)c1OC (stereo not given)		71 nM
72 nM	180 nM		COc1cc(C2C(C#N)=C(N)Oc3c2ccc2cc[nH]c32)cc(OC)c1OC (stereo not given)		
190 nM	520 nM		COc1cc(C2C(C#N)=C(N)Oc3c2ccc2c3CCCC2)cc(Br)c1OC (stereo not given)		
2120 nM	2720 nM		COc1cc(C2C(C#N)=C(N)Oc3c2ccc2nc(C)c(C)nc32)cc(Br)c1OC (stereo not given)		
120 nM	440 nM		COc1cc(C2C(C#N)=C(N)Oc3c2ccc2cnccc32)cc(OC)c1OC (stereo not given)		
64 nM	130 nM		COc1cc(C2C(C#N)=C(N)Oc3c2ccc2cnccc32)cc(I)c1OC (stereo not given)		
		150 nM	COc1cc(C2C(C#N)=C(N)Oc3c2ccc(N)c3N)cc(Br)c1OC (stereo not given)		31 nM
30 nM	77 nM		COc1cc(C2C(C#N)=C(N)Oc3c2ccc2[nH]ccc32)cc(OC)c1OC (stereo not given)		
13 nM	25 nM	57 nM	COc1cc(C2C(C#N)=C(N)Oc3c2ccc2[nH]ccc32)cc(Br)c1O (stereo not given)		71 nM
35 nM	80 nM	70 nM	COc1cc(C2C(C#N)=C(N)Oc3c2ccc2cc[nH]c32)cc(Br)c1O (stereo not given)		70 nM
64 nM	128 nM		COc1cc(C2C(C#N)=C(N)Oc3c2ccc2ccccc32)cc(I)c1OC (stereo not given)		
460 nM	860 nM	450 nM	COc1cc(C2C(C#N)=C(N)Oc3c2ccc2nccnc32)cc(Br)c1OC (stereo not given)		550 nM
29 nM	94 nM		COc1cc(C2C(C#N)=C(N)Oc3c2ccc2cccnc32)cc(Br)c1OC (stereo not given)		
	57 nM	89 nM	COc1cc(C2C(C#N)=C(N)Oc3c2ccc2[nH]c(C)cc32)cc(Br)c1OC (stereo not given)		140 nM
